Measured values reported in ChEMBL document CHEMBL1123041, “Synthesis of new bis(aminoethanethiol) (BAT) derivatives: possible ligands for 99mTc brain imaging agents” (J Med Chem, 1985).

Experiments:
Rattus norvegicus [1] = assay: Biodistribution in Sprague-Dawley rat kidneys(2) 15 minutes after intravenous administration, [99mTc]/[125I] IAP ratio); assay type: ADME, organism-based, Kidney; settings: in vivo, 0.25 h
Method in brief: (§1)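 99mTc complex and [125I]iodoantipyrine were co-injected iv into rats. Rats were killed by cardiectomy at 2 or 15 min, and organs were excised, weighed and gamma-counted in two channels with spillover correction. The ratio is 99mTc percent dose divided by 125I percent dose in the same organ, averaged over three rats. Radiochemical purity of the complexes was >95% by reversed-phase HPLC.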

Rattus norvegicus [2] = assay: Biodistribution in Sprague-Dawley rat skin 2 minutes after intravenous administration, [99mTc]/[125I] IAP ratio); assay type: ADME, organism-based, Zone of skin; settings: in vivo; method in brief: as §1
Rattus norvegicus [3] = assay: Biodistribution in Sprague-Dawley rat small intestine 15 minutes after intravenous administration, [99mTc]/[125I] IAP ratio); assay type: ADME, organism-based; settings: in vivo, 0.25 h; method in brief: as §1
Rattus norvegicus [4] = assay: Biodistribution in Sprague-Dawley rat small intestine 2 minutes after intravenous administration, [99mTc]/[125I] IAP ratio); assay type: ADME, organism-based; settings: in vivo; method in brief: as §1
Rattus norvegicus [5] = assay: Biodistribution in Sprague-Dawley rat spleen 15 minutes after intravenous administration, [99mTc]/[125I] IAP ratio); assay type: ADME, organism-based; settings: in vivo, 0.25 h; method in brief: as §1
Rattus norvegicus [6] = assay: Biodistribution in Sprague-Dawley rat spleen 2 minutes after intravenous administration, [99mTc]/[125I] IAP ratio); assay type: ADME, organism-based; settings: in vivo; method in brief: as §1
Rattus norvegicus [7] = assay: Biodistribution in Sprague-Dawley rat thyroid 15 minutes after intravenous administration, [99mTc]/[125I] IAP ratio); assay type: ADME, organism-based, Thyroid gland; settings: in vivo, 0.25 h; method in brief: as §1
Rattus norvegicus [8] = assay: Biodistribution in Sprague-Dawley rat thyroid 2 minutes after intravenous administration, [99mTc]/[125I] IAP ratio); assay type: ADME, organism-based, Thyroid gland; settings: in vivo; method in brief: as §1
Rattus norvegicus [9] = assay: Compound was evaluated for the biodistribution in Sprague-Dawley rats in muscle 15 minutes after intravenous administration, [99mTc]/[125I] IAP ratio); assay type: ADME, organism-based, Muscle tissue; settings: in vivo, 0.25 h; method in brief: as §1
Rattus norvegicus [10] = assay: Biodistribution in Sprague-Dawley rat blood 15 minutes after intravenous administration, [99mTc]/[125I] IAP ratio); assay type: ADME, organism-based; settings: in vivo, 0.25 h; method in brief: as §1
Rattus norvegicus [11] = assay: Biodistribution in Sprague-Dawley rat blood 2 minutes after intravenous administration, [99mTc]/[125I] IAP ratio); assay type: ADME, organism-based; settings: in vivo; method in brief: as §1
Rattus norvegicus [12] = assay: Biodistribution in Sprague-Dawley rat brain 15 minutes after intravenous administration, [99mTc]/[125I] IAP ratio); assay type: ADME, organism-based; settings: in vivo, 0.25 h; method in brief: as §1
Rattus norvegicus [13] = assay: Biodistribution in Sprague-Dawley rat brain 2 minutes after intravenous administration, [99mTc]/[125I] IAP ratio); assay type: ADME, organism-based; settings: in vivo; method in brief: as §1
Rattus norvegicus [14] = assay: Biodistribution in Sprague-Dawley rat heart 15 minutes after intravenous administration, [99mTc]/[125I] IAP ratio); assay type: ADME, organism-based; settings: in vivo, 0.25 h; method in brief: as §1
Rattus norvegicus [15] = assay: Biodistribution in Sprague-Dawley rat heart 2 minutes after intravenous administration, [99mTc]/[125I] IAP ratio); assay type: ADME, organism-based; settings: in vivo; method in brief: as §1
Rattus norvegicus [16] = assay: Biodistribution in Sprague-Dawley rat stomach 15 minutes after intravenous administration, [99mTc]/[125I] IAP ratio); assay type: ADME, organism-based; settings: in vivo, 0.25 h; method in brief: as §1
Rattus norvegicus [17] = assay: Biodistribution in Sprague-Dawley rat stomach 2 minutes after intravenous administration, [99mTc]/[125I] IAP ratio); assay type: ADME, organism-based; settings: in vivo; method in brief: as §1
Rattus norvegicus [18] = assay: Biodistribution in Sprague-Dawley rat kidneys(2) 2 minutes after intravenous administration, [99mTc]/[125I] IAP ratio); assay type: ADME, organism-based, Kidney; settings: in vivo; method in brief: as §1
Rattus norvegicus [19] = assay: Biodistribution in Sprague-Dawley rat liver 15 minutes after intravenous administration, [99mTc]/[125I] IAP ratio); assay type: ADME, organism-based; settings: in vivo, 0.25 h; method in brief: as §1
Rattus norvegicus [20] = assay: Biodistribution in Sprague-Dawley rat liver 2 minutes after intravenous administration, [99mTc]/[125I] IAP ratio); assay type: ADME, organism-based; settings: in vivo; method in brief: as §1
Rattus norvegicus [21] = assay: Biodistribution in Sprague-Dawley rat lungs(2) 15 minutes after intravenous administration, [99mTc]/[125I] IAP ratio); assay type: ADME, organism-based, Lung; settings: in vivo, 0.25 h; method in brief: as §1
Rattus norvegicus [22] = assay: Biodistribution in Sprague-Dawley rat lungs(2) 2 minutes after intravenous administration, [99mTc]/[125I] IAP ratio); assay type: ADME, organism-based, Lung; settings: in vivo; method in brief: as §1
Rattus norvegicus [23] = assay: Biodistribution in Sprague-Dawley rat muscle 2 minutes after intravenous administration, [99mTc]/[125I] IAP ratio); assay type: ADME, organism-based, Muscle tissue; settings: in vivo; method in brief: as §1
Rattus norvegicus [24] = assay: Biodistribution in Sprague-Dawley rat skin 15 minutes after intravenous administration, [99mTc]/[125I] IAP ratio); assay type: ADME, organism-based, Zone of skin; settings: in vivo, 0.25 h; method in brief: as §1
[25] = Partition coefficient was determined at pH 7.0.; assay type: ADME; settings: octanol/water
Method in brief: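 99mTc-labelled BAT complex shaken with 3 g each of 1-octanol and 0.1 M phosphate buffer (pH 7.0), vortexed 3 min at room temperature, centrifuged 5 min. Two 0.5 g samples per layer counted in a well counter; PC = cpm/g octanol over cpm/g buffer. Octanol layer repartitioned until values were consistent; usually repeated three times.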

Homo sapiens = organism: Homo sapiens; assay: The human serum protein binding activity was determined; assay type: functional
Method in brief: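 Equilibrium dialysis: 0.4 mL pooled human serum against 0.4 mL 0.15 M phosphate buffer pH 7.4 containing 99mTc complex (~0.025 μCi), rotated 18 h at 37 °C. Both sides weighed and counted; percent free = buffer/serum radioactivity concentration ratio × 100. Membrane counted afterwards to check membrane binding.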

Rattus norvegicus [26] = assay: Biodistribution in Sprague-Dawley rat brain 2 minutes after intravenous administration.; assay type: ADME, organism-based; settings: in vivo
Method in brief: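 Rats received the 99mTc complex iv together with [125I]iodoantipyrine as internal reference and were killed by cardiectomy. Brain was excised, weighed and gamma-counted. Percent dose/organ was obtained by comparing tissue activity with diluted aliquots of the injected dose, averaged over three rats. Radiochemical purity of the complexes was >95% by HPLC.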

Rattus norvegicus [27] = assay: Biodistribution in Sprague-Dawley rat muscle 15 minutes after intravenous administration, [99mTc]/[125I] IAP ratio); assay type: ADME, organism-based, Muscle tissue; settings: in vivo, 0.25 h; method in brief: as §1

Structure (SMILES)	Dose (Rattus norvegicus [1]) [%]	Dose (Rattus norvegicus [2]) [%]	Dose (Rattus norvegicus [3]) [%]	Dose (Rattus norvegicus [4]) [%]	Dose (Rattus norvegicus [5]) [%]	Dose (Rattus norvegicus [6]) [%]	Dose (Rattus norvegicus [7]) [%]	Dose (Rattus norvegicus [8]) [%]	Dose (Rattus norvegicus [10]) [%]	Dose (Rattus norvegicus [11]) [%]	Dose (Rattus norvegicus [12]) [%]	Dose (Rattus norvegicus [14]) [%]	Dose (Rattus norvegicus [15]) [%]	Dose (Rattus norvegicus [16]) [%]	Dose (Rattus norvegicus [17]) [%]	Dose (Rattus norvegicus [18]) [%]	Dose (Rattus norvegicus [19]) [%]	Dose (Rattus norvegicus [20]) [%]	Dose (Rattus norvegicus [21]) [%]	Dose (Rattus norvegicus [22]) [%]	also measured
CC(C)(S)CNCC(CN)NCC(C)(C)S.Cl.Cl.Cl (configuration not stated)	2.47	8.84	11.8	5.09	0.206	0.274	0.045	0.124	8.07	13.6	0.288	0.375	1.08	5.24	2.23	3.57	22.7	21.7	1.57	3.08	Dose (Rattus norvegicus [9]): 18.5%; Dose (Rattus norvegicus [13]): 1.28%; Dose (Rattus norvegicus [23]): 9.19%; Dose (Rattus norvegicus [24]): 9.43%; Partition coefficient [25]: 46.8; Free (Homo sapiens): 46.2%
CC(C)(S)CNCC(NCC(C)(C)S)c1ccccc1O (configuration not stated)	1.73	7.45	18.2	6.24	0.323	0.407	0.057	0.189	4.77	14.5	0.229	0.441	3.31	5.46	1.61	4.75	25.4	29	1.52	4.94	Dose (Rattus norvegicus [26]): 0.408%; Dose (Rattus norvegicus [27]): 12.4%; Dose (Rattus norvegicus [23]): 8.66%; Dose (Rattus norvegicus [24]): 8.17%; Partition coefficient [25]: 248; Free (Homo sapiens): 14.7%
